According to ChEMBL document CHEMBL3632518, “Synthesis and anti-HCV determinant motif identification in pyranone carboxamide scaffold” (Bioorg Med Chem Lett, 2015):

What was measured:
Hepatitis C virus = test: Antiviral activity against HCV genotype 1b infected in human HuH7 cells after 3 days by luciferase reporter gene assay; format: functional, organism-based, Hepacivirus hominis; conditions: Huh-7, 72 h
Method in brief: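 Huh-7 cells carrying self-replicating subgenomic genotype 1b HCV replicon with luciferase reporter (LucNeo#2), kept in DMEM high glucose plus 10% heat-inactivated FBS and 1 mg/ml G418. Seeded at 5×10^3 cells/well without G418 with various compound concentrations (DMSO stocks, 20 mM or higher); 37°C, 3 days. Cells PBS-washed, lysed, luciferase read by luminometer. EC50 from inhibition of luciferase activity.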

[1] = Cytotoxicity against human HuH7 cells after 3 days by tetrazolium dye method; format: cell-based, Huh-7
Method in brief: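 LucNeo#2 replicon-bearing Huh-7 cells, 5×10^3 cells/well, grown without G418 with various compound concentrations at 37°C for 3 days. Viable cell number measured by water-soluble tetrazolium dye (Tetracolor One) method. CC50 taken as concentration reducing viable cell number by 50%.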

| EC50 (Hepatitis C virus) | SMILES | CC50 at 72 h [1] |
| --- | --- | --- |
| 6 µM | COc1ccccc1NC(=O)c1c(NCCO)cc(-c2cccc(Br)c2)oc1=O | > 20 µM |
| 1.1 µM | CCOc1ccccc1NC(=O)c1c(NO)cc(-c2ccccc2)oc1=O | > 20 µM |
| 5.5 µM | O=C(Nc1ccc(F)cc1)c1c(NCCO)cc(-c2cccc(Br)c2)oc1=O | > 20 µM |
| > 20 µM | COc1ccccc1NC(=O)c1c(NCCO)cc(-c2ccc(Br)cc2)oc1=O | > 20 µM |
| 7.1 µM | O=C(Nc1ccc(Cl)cc1)c1c(NCCO)cc(-c2cccc(Br)c2)oc1=O | 17 µM |
| > 20 µM | COc1cccc(NC(=O)c2c(NCCO)cc(-c3cccs3)oc2=O)c1 | > 20 µM |
| > 20 µM | O=C(Nc1ccccc1)c1c(NCCO)cc(-c2cccc(Br)c2)oc1=O | > 20 µM |
| > 100 µM | O=C(NCCO)c1c(N2CCCCC2)cc(-c2ccc(F)cc2)oc1=O | > 100 µM |
| 13 µM | O=C(Nc1ccc(Br)cc1)c1c(NCCO)cc(-c2cccc(Br)c2)oc1=O | > 20 µM |
| 1.3 µM | O=C(Nc1ccccc1)c1c(NO)cc(-c2cccs2)oc1=O | > 20 µM |
| 3.5 µM | O=C(Nc1cc([N+](=O)[O-])ccc1O)c1c(NO)cc(-c2ccccc2)oc1=O | > 20 µM |
| 6 µM | O=C(Nc1ccc(Br)cc1)c1c(NO)cc(-c2cccs2)oc1=O | > 20 µM |
| 2.2 µM | O=C(NC1CCCCC1)c1c(NO)cc(-c2ccc(Cl)cc2)oc1=O | 8.8 µM |
| 14 µM | COc1ccc(NC(=O)c2c(NCCO)cc(-c3ccc(Br)cc3)oc2=O)cc1 | > 20 µM |
| 0.35 µM | COc1ccccc1NC(=O)c1c(NO)cc(-c2ccccc2)oc1=O | > 20 µM |
| 5.1 µM | CCOc1ccccc1NC(=O)c1c(NCCO)cc(-c2cccs2)oc1=O | 10 µM |
| 1.7 µM | O=C(Nc1ccccc1O)c1c(NO)cc(-c2ccccc2)oc1=O | 14 µM |
| 0.25 µM | Nc1ccccc1NC(=O)c1c(NO)cc(-c2cccs2)oc1=O | > 20 µM |
| 2.3 µM | O=C(NC1CCCCC1)c1c(NO)cc(-c2ccccc2)oc1=O | 10.5 µM |
| > 20 µM | CCOc1ccccc1NC(=O)c1c(NCCO)cc(-c2cccc(Br)c2)oc1=O | > 20 µM |
| 0.65 µM | O=C(Nc1ccc(F)cc1)c1c(NO)cc(-c2cccs2)oc1=O | > 20 µM |

Second part, the compound before the results:

| SMILES | EC50 (Hepatitis C virus) | CC50 at 72 h [1] |
| --- | --- | --- |
| Cc1cccc(NC(=O)c2c(NO)cc(-c3cccs3)oc2=O)c1 | 0.47 µM | > 20 µM |
| O=C(NC1CCCCC1)c1c(NO)cc(-c2ccc(F)cc2)oc1=O | 3.2 µM | 11.4 µM |
| O=C(Nc1ccc(Cl)cc1)c1c(NCCO)cc(-c2ccc(Br)cc2)oc1=O | 10 µM | > 20 µM |
| COc1cccc(NC(=O)c2c(NCCO)cc(-c3ccc(Br)cc3)oc2=O)c1 | > 20 µM | > 20 µM |
| CCC[C@H](NC(=O)[C@@H]1[C@H]2CCC[C@H]2CN1C(=O)[C@@H](NC(=O)[C@@H](NC(=O)c1cnccn1)C1CCCCC1)C(C)(C)C)C(=O)C(=O)NC1CC1 [TELAPREVIR] | 0.36 µM | > 20 µM |
| COc1cccc(NC(=O)c2c(NO)cc(-c3ccccc3)oc2=O)c1 | 0.63 µM | > 20 µM |
| O=C(Nc1ccccc1O)c1c(NCCO)cc(-c2ccccc2)oc1=O | > 20 µM | > 20 µM |
| COc1ccc(-c2cc(NO)c(C(=O)NC3CCCCC3)c(=O)o2)cc1 | 4.1 µM | 13.9 µM |
| COc1ccc(NC(=O)c2c(NO)cc(-c3cccs3)oc2=O)cc1 | 0.2 µM | > 20 µM |
| Nc1ccccc1NC(=O)c1c(NO)cc(-c2ccccc2)oc1=O | 0.48 µM | > 20 µM |
| CONc1cc(-c2ccc(C)cc2)oc(=O)c1C(=O)NCCCO | > 100 µM | > 100 µM |
| O=C(NCCBr)c1c(NCCO)cc(-c2cccs2)oc1=O | 15 µM | > 20 µM |
| O=C(Nc1cccc(C(F)(F)F)c1)c1c(NO)cc(-c2ccccc2)oc1=O | 1.2 µM | 19 µM |
| O=C(NC1CC1)c1c(NO)cc(-c2ccc(Cl)cc2)oc1=O | 2.9 µM | 12.8 µM |
| O=C(Nc1ccc(Cl)cc1)c1c(NO)cc(-c2cccs2)oc1=O | 3.8 µM | > 20 µM |
| COc1ccccc1NC(=O)c1c(NCCO)cc(-c2cccs2)oc1=O | > 20 µM | > 20 µM |
| O=C(Nc1ccc(Br)cc1)c1c(NCCO)cc(-c2ccc(Br)cc2)oc1=O | 14.4 µM | > 20 µM |
| CCOc1ccccc1NC(=O)c1c(NCCO)cc(-c2ccc(Br)cc2)oc1=O | > 20 µM | > 20 µM |
| CCOc1ccccc1NC(=O)c1c(NCCO)cc(-c2ccccc2)oc1=O | > 20 µM | > 20 µM |
| Cc1ccc(NC(=O)c2c(NO)cc(-c3cccs3)oc2=O)cc1 | 0.39 µM | > 20 µM |
| Cc1ccccc1NC(=O)c1c(NO)cc(-c2cccs2)oc1=O | 0.59 µM | > 20 µM |
| O=C(NC1CC1)c1c(NO)cc(-c2ccc(F)cc2)oc1=O | 3.3 µM | > 20 µM |
| Cc1ccc(-c2cc(NO)c(C(=O)NC3CCCCC3)c(=O)o2)cc1 | 5 µM | 10.1 µM |
| O=C(Nc1cccc(C(F)(F)F)c1)c1c(NO)cc(-c2cccs2)oc1=O | 1.8 µM | 11 µM |
